In one assay the target is P3 purinoceptor. Nature of the assay: Binding activity was evaluated on P3 purinoceptor-like protein from rat brain membranes by using [3H]NECA (40 nM). In a few lines: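 Partially purified P3LP: rat brain membranes solubilized in CHAPS, then hydroxylapatite chromatography; A1, A2A, A2B and A3 adenosine receptors and adenotin absent from the preparation.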
Assay [1] deals with T1, Adenosine receptor A3 (Rattus norvegicus) (UniProt P28647).
T1 sequence (whole entry): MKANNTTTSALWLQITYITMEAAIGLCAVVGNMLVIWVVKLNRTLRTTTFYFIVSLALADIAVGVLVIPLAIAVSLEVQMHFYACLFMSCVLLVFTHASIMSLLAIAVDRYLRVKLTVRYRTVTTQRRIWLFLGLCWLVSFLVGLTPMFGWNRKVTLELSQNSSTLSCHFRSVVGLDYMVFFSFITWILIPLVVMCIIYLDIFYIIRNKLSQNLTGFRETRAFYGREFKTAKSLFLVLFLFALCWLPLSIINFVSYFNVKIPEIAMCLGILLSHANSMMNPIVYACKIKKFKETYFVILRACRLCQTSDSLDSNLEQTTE
Nature of the assay: Inhibition of [125I]AB-MECA (0.15 nM) binding to Adenosine A3 receptor of RBL-2H3 cell membranes; No inhibition at 10 uM. In kind it is cell-based.

The target of assay [2] is Adenosine receptor A2a (Rattus norvegicus) (UniProt P30543). The settings on record: Membrane, 100 uM.
Adenosine receptor A2a (Rattus norvegicus), sequence (P30543 whole entry): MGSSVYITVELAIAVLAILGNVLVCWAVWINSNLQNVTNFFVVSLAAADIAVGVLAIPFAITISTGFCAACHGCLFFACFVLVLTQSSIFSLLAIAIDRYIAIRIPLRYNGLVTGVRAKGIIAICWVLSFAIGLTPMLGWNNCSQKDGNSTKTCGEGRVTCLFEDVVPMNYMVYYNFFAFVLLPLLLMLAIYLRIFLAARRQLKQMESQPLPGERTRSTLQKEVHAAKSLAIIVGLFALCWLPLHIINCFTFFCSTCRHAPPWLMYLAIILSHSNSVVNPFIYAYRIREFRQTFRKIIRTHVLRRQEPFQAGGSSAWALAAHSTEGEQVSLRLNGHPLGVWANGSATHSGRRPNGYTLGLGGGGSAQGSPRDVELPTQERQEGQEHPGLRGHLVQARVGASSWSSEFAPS
A further assay deals with T2, Adenosine receptor A1 (Rattus norvegicus, UniProt P25099).
T2 sequence (P25099 whole entry): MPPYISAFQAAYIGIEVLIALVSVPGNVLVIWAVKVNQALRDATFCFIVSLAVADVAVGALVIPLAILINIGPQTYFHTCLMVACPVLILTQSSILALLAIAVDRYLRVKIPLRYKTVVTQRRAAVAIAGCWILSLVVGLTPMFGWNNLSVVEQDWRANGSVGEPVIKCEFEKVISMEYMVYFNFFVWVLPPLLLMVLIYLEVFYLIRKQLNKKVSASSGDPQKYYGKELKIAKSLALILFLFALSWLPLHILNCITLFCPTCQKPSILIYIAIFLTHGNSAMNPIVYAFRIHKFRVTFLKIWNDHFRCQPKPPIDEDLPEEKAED
Nature of the assay: Inhibition of [3H]- DPCPX binding to Adenosine A1 receptor ofrat brain membranes.

The target of assay [3] is T1, Adenosine receptor A3 (Rattus norvegicus). Briefly: Inhibition of [125I]AB-MECA (0.15 nM) binding to Adenosine A3 receptor of RBL-2H3 cell membranes; No inhibition at 10 uM.
Assay [4] addresses T3, Adenosine receptor A2b (Rattus norvegicus) (UniProt P29276).
T3 sequence (whole entry): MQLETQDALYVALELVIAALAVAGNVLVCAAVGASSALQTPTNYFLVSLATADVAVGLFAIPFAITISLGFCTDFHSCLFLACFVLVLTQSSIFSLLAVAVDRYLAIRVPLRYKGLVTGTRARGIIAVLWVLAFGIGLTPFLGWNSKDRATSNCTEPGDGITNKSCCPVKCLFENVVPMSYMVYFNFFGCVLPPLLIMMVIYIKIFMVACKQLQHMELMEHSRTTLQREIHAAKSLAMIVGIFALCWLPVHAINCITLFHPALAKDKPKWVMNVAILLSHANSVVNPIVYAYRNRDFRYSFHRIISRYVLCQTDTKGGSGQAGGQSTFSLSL
Briefly: Activity against Adenosine A2B receptor as cAMP production in VA-13 cells; No inhibition at 100 uM. The format is functional, cell-based.

Assay [5] deals with T4, Adenosine receptor A1 (Rattus norvegicus) (UniProt P25099).
T4 sequence (whole entry): T2 sequence (P25099 whole entry)
Nature of the assay: Inhibition of [3H]- DPCPX binding to Adenosine A1 receptor of rat brain membranes at 10 uM. In kind it is cell membranes. The conditions noted are these: Membrane. The procedure, abridged:
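Rat brain membranes labelled with [3H]DPCPX (2 nM) to measure A1 receptor binding; test compound displacement read as percent inhibition at a single concentration.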

Active and inactive are the calls of the source. The calls are words filed in the database; no cut-off is given here.

Molecule `Nc1ncnc2c1ncn2C1O[C@H](CCl)[C@@H](O)[C@H]1O` (stereo not given in full) registered a Ki at P3 purinoceptor of 84 nM. Turning to `C#C[C@H](O)[C@H]1OC(n2cnc3c(N)ncnc32)[C@H](O)[C@@H]1O` (stereo not given in full), the inhibition result in assay [1] was “inactive”. For the same molecule, the inhibition in assay [2] stood at 40%. Also, the affinity at P3 purinoceptor corresponds to a Ki of 19 nM. The molecule also registered an Inhibition at Adenosine receptor A1 of 33%. As to `C#C[C@@H](O)[C@H]1OC(n2cnc3c(N)ncnc32)[C@H](O)[C@@H]1O` (stereo not given in full), the inhibition result in assay [3] and in assay [4] was “inactive” each time. In addition, the figures for the inhibition in assay [2] and in assay [5] were 40% and 21%, respectively. Moreover, on P3 purinoceptor, the affinity, expressed as Ki, was 450 nM. On to `CCNC(=O)[C@H]1O[C@@H](n2cnc3c(N)ncnc32)[C@H](O)[C@@H]1O` [NECA], for which, at P3 purinoceptor, the affinity, expressed as Ki, was 37 nM.

Take `CCCSC[C@H]1OC(n2cnc3c(N)ncnc32)[C@H](O)[C@@H]1O` (stereo not given in full): the affinity on P3 purinoceptor corresponds to a Ki of 1100 nM. As for `C#C[C@H]1OC(n2cnc3c(N)ncnc32)[C@H](O)[C@@H]1O` (stereo not given in full), at P3 purinoceptor, the Ki amounted to 280 nM. Against the preceding molecule, the Ki is about 3.9-fold lower. `CNC(=O)[C@H]1O[C@@H](n2cnc3c(N)ncnc32)[C@H](O)[C@@H]1O` came in with a Ki on P3 purinoceptor of 51 nM. At P3 purinoceptor, `[N-]=[N+]=NC[C@H]1OC(n2cnc3c(N)ncnc32)[C@H](O)[C@@H]1O` (stereo not given in full) came in with a Ki of 81 nM. The same measure, in the same setting: next, `Nc1ncnc2c1ncn2C1O[C@H](CSCc2ccccc2)[C@@H](O)[C@H]1O` (stereo not given in full): 70 nM; `CN(C)C(=O)[C@H]1OC(n2cnc3c(N)ncnc32)[C@H](O)[C@@H]1O` (stereo not given in full): 21000 nM; `N#C[C@H]1OC(n2cnc3c(N)ncnc32)[C@H](O)[C@@H]1O` (stereo not given in full): 64 nM.

Take `NC(=O)[C@H]1OC(n2cnc3c(N)ncnc32)[C@H](O)[C@@H]1O` (stereo not given in full): affinity at P3 purinoceptor was put at a Ki of 64 nM. Still for that read-out and setting: under `Nc1ncnc2c1ncn2C1O[C@H](CSc2ccccc2)[C@@H](O)[C@H]1O` (stereo not given in full) stands 54 nM.

Source of the values: ChEMBL document CHEMBL1131028, “Nucleosides and nucleotides. 177. 9-(6,7-dideoxy-beta-D-allo-hept-5- ynofuranosyl)adenine: a selective and potent ligand for P3 purinoceptor-like protein” (J Med Chem, 1998).
